SENP8 block-1: human SENP8 protease inhibitors, primary screen, biochemical, fluorescence, Nedd8 protein substrate, uHTS. AID 602440, 2012. recombinant SENP8. inhibition, % at 20 µM. actives 0.64% (n = 360,000). Sentrin-specific protease 8 (Homo sapiens), Q96LD8; in the data active = inhibition mostly above about 40%, no sharp cut-off; inactive = mostly below about 27%
Target sequence (Q96LD8 whole entry, looked up): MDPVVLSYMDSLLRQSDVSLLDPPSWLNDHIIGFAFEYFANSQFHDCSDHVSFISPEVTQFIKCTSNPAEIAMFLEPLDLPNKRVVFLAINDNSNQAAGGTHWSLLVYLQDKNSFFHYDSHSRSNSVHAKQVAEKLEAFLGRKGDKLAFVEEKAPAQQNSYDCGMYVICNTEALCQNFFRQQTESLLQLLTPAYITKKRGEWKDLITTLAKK
SENP7 inh: SENP7 protease inhibitors, primary screen, biochemical, luminescence, uHTS; recombinant SENP7, Z-RLRGG-aminoluciferin luminescence, 40 min; inhibition, % at 5 µM; actives 1.5% (n = 330,000);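 active = inhibition above about 50% at the single test dose, limit read from the data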
Target sequence (Q9BQF6 706-1050 limits assumed): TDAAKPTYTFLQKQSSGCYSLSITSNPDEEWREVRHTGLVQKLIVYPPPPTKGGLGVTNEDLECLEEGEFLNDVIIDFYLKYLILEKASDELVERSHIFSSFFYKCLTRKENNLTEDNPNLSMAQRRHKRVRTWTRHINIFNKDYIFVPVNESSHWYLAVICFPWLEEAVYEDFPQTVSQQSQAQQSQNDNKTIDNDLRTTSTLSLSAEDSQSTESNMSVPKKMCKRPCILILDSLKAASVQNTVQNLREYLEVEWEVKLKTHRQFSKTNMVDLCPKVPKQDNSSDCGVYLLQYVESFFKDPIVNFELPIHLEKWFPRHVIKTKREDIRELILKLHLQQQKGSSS
SENP8 block-2: SENP8 protease inhibitors, primary screen, biochemical, luminescence | Sentrin-specific protease 8 (Homo sapiens), Q96LD8 | purified SENP8, Z-RLRGG-aminoluciferin cleavage | inhibition, % at 10 µM | actives 1.2% (n = 330,000) | AID 2540, 2010; in the data active = inhibition above about 50%
Apaf-1 inh: inhibitors of human Apaf-1 apoptosome, primary screen, biochemical, DEVD-Rh110 fluorescence, uHTS | AID 489030, 2010 | reconstituted apoptosome caspase-3 activity | inhibition, % at 20 µM | actives 0.71% (n = 330,000); active = inhibition of at least 40% at 20 µM
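Material: biochemical Apaf-1 apoptosome reconstitution. Medium: Hepes buffer, pH 7.5. Also added: cytochrome c activation, bis-DEVD rhodamine 110 substrate. Timing: 30 min compound preincubation, 50 min activation, room temperature. Measured by: rhodamine 110 fluorescence at Ex 480/Em 540 nm.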
UBC13 inh: UBC13 polyubiquitin chain formation inhibitors, primary screen, biochemical, TR-FRET, uHTS; inhibition, % at 20 µM; actives 0.47% (n = 330,000); Ubiquitin-conjugating enzyme E2 N (Homo sapiens), P61088; in the data active = inhibition above about 45%, passing the limit was not always enough
Target sequence (P61088 whole entry, looked up): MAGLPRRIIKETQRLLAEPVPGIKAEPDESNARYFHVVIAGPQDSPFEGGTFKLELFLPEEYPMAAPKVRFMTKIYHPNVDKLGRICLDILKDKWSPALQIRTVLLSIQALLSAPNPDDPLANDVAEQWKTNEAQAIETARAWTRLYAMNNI
SENP6 block: SENP6 protease inhibitors, primary screen, biochemical, luminescence, uHTS; Sentrin-specific protease 6 (Homo sapiens), Q9GZR1; AID 2599, 2010; inhibition, % at 10 µM; Recombinant SENP6 catalytic domain, aminoluciferin luminescence; actives 1.8% (n = 330,000);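 active = inhibition above about 50% at the single tested dose, limit read from the data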
Apaf-1 inh conf2: Apaf-1 inhibitors, single-dose retest, confirmation, biochemical, fluorescence, DEVD-Rh110, 20 µM; shares compounds with Apaf-1 inh; reconstituted apoptosome, caspase-3 DEVD-Rh110 fluorescence; inhibition, % at 20 µM; actives 25% (n = 1,800);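 active = mean inhibition of at least 40% at 20 µM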
Rh110 interf inh: Rh110 fluorescence interference by putative Apaf-1 inhibitors, confirmation, artefact control for Apaf-1 inhibitor project, biochemical, 20 µM. shares compounds with Apaf-1 inh. quenched caspase reaction. activation (fluorescence interference), % at 20 µM. 1,800 tested, under 10 active;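 active = signal rise of 40% or more at 20 µM, treated as a fluorescence artifact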
Fluor interf inh: fluorescence interference of Apaf-1 inhibitor hits, dose response, artefact control for Apaf-1 inhibitor project | shares compounds with Apaf-1 inh | fluorescence interference counterscreen, Apaf-1 assay format | IC50, µM | 460 tested, under 10 active | AID 588538, 2011; call rule not given here
Each line names hits and unclear results; the compound was inactive in the other large screens (follow-up assays come after a bar, where shown). This is a sample that favours compounds with a hit; in the whole collection about 3% have one here.

COc1ccc(Nc2nc(N)c([N+](=O)[O-])c(N3CCOCC3)n2)cc1	none
COc1n[nH]c(C(=O)NCc2ccccc2)c1[N+](=O)[O-]	none
CC(=O)Nc1ccc(NC2=CC(=O)c3ccccc3C2=O)cc1	none
COc1cc(C23CCCN(CCC(C(C)(C)C)C2)C32OCCO2)cc(OC)c1OC (centres undefined)	none (no result: SENP7 inh, SENP8 block-2, Apaf-1 inh, UBC13 inh, SENP6 block)
Cc1ccc(NC2=C/C(=N\S(=O)(=O)c3cccs3)c3ccccc3C2=O)c(C)c1	SENP8 block-1 116, SENP7 inh 81, SENP8 block-2 92, Apaf-1 inh 95, SENP6 block 76 | Apaf-1 inh conf2 95 | Rh110 interf inh inactive | Fluor interf inh inactive
CCN1CCN(c2ccc(S(=O)(=O)N3CCCCC3)cc2NC(=O)/C=C/c2cc(OC)ccc2OC)CC1	Apaf-1 inh 45.5 | Apaf-1 inh conf2 inactive | Rh110 interf inh inactive
CC1=C(CC(=O)c2ccccc2)C(=O)c2ccccc2C1=O	Apaf-1 inh 44.7 | Apaf-1 inh conf2 40.5 | Rh110 interf inh inactive | Fluor interf inh inactive
COc1cc(C(=O)NCCC(=O)NCc2cccs2)cc(OC)c1OC	none (no result: SENP7 inh, SENP8 block-2, Apaf-1 inh, UBC13 inh, SENP6 block)
O=C1CCC(=O)N1c1nc2nc(-c3ccccc3)cc(=O)n2[nH]1	none
COc1cc(C)c2c(c1C=O)Oc1c(c(C)c(O)c3c1C(O)OC3=O)OC2=O (centres undefined)	Apaf-1 inh 55.8 | Apaf-1 inh conf2 inactive | Rh110 interf inh inactive
O=C(Nc1ccc(F)c(Cl)c1)Nc1nnc([C@@H]2O[C@H](CO)[C@@H](O)[C@H]2O)s1	none (no result: SENP7 inh, SENP8 block-2, Apaf-1 inh, UBC13 inh, SENP6 block)
CC(C)C[C@H]1CNC(=S)N1C[C@H]1CCCN1C[C@H](Cc1ccc(O)cc1)N1C[C@H](CC(C)C)N(CCc2ccccc2)C1=S	none (no result: SENP7 inh, SENP8 block-2, Apaf-1 inh, UBC13 inh, SENP6 block)
COC(=O)c1nc(NC(=S)NC(=O)c2cccs2)sc1C	none
N#C/C(=C/c1cn(-c2ccccc2)nc1-c1cccc(OCc2ccc(F)cc2)c1)C(=O)NCCCn1ccnc1	Apaf-1 inh 43.9 | Apaf-1 inh conf2 inactive | Rh110 interf inh inactive
O=C(OCc1ccccc1)c1c(-c2ccccc2)oc2c1C(OCCO)CCC2 (centres undefined)	none (no result: SENP7 inh, SENP8 block-2, Apaf-1 inh, UBC13 inh, SENP6 block)
CS(=O)(=O)c1ccc(Nc2nc(C(N)Cc3ccc(Cl)cc3)cs2)cc1 (centres undefined)	none (no result: SENP7 inh, SENP8 block-2, Apaf-1 inh, UBC13 inh, SENP6 block)
COCCNC(=O)C1(C)CCN(C(=O)/C=C/c2ccccc2)C1 (centres undefined)	none (no result: SENP7 inh, SENP8 block-2, Apaf-1 inh, UBC13 inh, SENP6 block)
COc1cccc(-c2sc3cc(OC)c(OC)cc3c2-c2ccc(OCCN3CCCCC3)cc2)c1	Apaf-1 inh 66 (no result: SENP8 block-2, UBC13 inh, SENP6 block) | Apaf-1 inh conf2 inactive | Rh110 interf inh inactive
COC(=O)CCC(=O)OC1(C)C(=O)C2=CN(C3CCCC3)C(c3ccc(OC)cc3)=CC2=C(Br)C1=O (centres undefined)	Apaf-1 inh 64 | Apaf-1 inh conf2 77 | Rh110 interf inh inactive | Fluor interf inh inactive
COC(=O)CCC(=O)OC1(C)C(=O)C=C2C=C(C3CC3)N(CC3CC3)C=C2C1=O (centres undefined)	Apaf-1 inh 56.8 | Apaf-1 inh conf2 inactive | Rh110 interf inh inactive
O=C1NC(=O)/C(=C/c2ccc(-c3cc(C(=O)O)ccc3Cl)o2)S1	none
CCC(=O)Nc1c(S(=O)(=O)c2ccc(C)cc2)c2nc3ccccc3nc2n1C(C)c1ccccc1 (centres undefined)	Apaf-1 inh 44.4 | Apaf-1 inh conf2 inactive | Rh110 interf inh inactive
COc1cccc(C(=O)/C=C/Nc2ccc(S(=O)(=O)Nc3cccc(C(C)=O)c3)cc2)c1	none
CCC(=O)Nc1nc(-c2ccccc2)ns1	none
O=c1cc(-c2ccc(Cl)cc2)[nH]c2ccccc12	none (no result: SENP8 block-1)
CCOC(=O)C1CCN(CC(O)COCc2ccc3c(c2)OCO3)CC1 (centres undefined)	none
Cc1ccc(S(=O)(=O)N2[C@H](CC(=O)c3cccc4ccccc34)OC[C@@H]2C)cc1	none (no result: SENP7 inh, SENP8 block-2, Apaf-1 inh, UBC13 inh, SENP6 block)
CC(C)(C)c1ccc(-c2nn(CCC#N)cc2/C=N/O)cc1	Apaf-1 inh 50 | Apaf-1 inh conf2 inactive | Rh110 interf inh inactive
CC1=C(C(=O)N2CCCCCC2)CC(CC(=O)NC2CCCCC2)C(=O)N1CCC1=CCCCC1 (centres undefined)	none (no result: SENP7 inh, SENP8 block-2, Apaf-1 inh, UBC13 inh, SENP6 block)
Cc1cc(C)c(S(=O)(=O)/N=C2\C=C(NS(=O)(=O)c3ccccc3)C(=O)c3ccccc32)c(C)c1	SENP8 block-1 73, Apaf-1 inh 64 | Apaf-1 inh conf2 48 | Rh110 interf inh inactive | Fluor interf inh inactive
Nc1ccc2c(c1)C(=O)C(=O)c1ccccc1-2	SENP8 block-1 142, SENP7 inh 98, SENP8 block-2 97, Apaf-1 inh 98, SENP6 block 89 | Apaf-1 inh conf2 99 | Rh110 interf inh inactive | Fluor interf inh inactive
CN(CC(=O)NCc1ccccc1)CC(=O)Nc1ccc(Cl)c(C(F)(F)F)c1	Apaf-1 inh 52.7 | Apaf-1 inh conf2 inactive | Rh110 interf inh inactive
Fc1ccc(OCc2cc(-c3ccccc3)no2)cc1	none
CCN(Cc1ccccc1)C(=O)c1cccc(S(=O)(=O)N2CCN(c3ccc(F)cc3)CC2)c1	Apaf-1 inh 42 | Apaf-1 inh conf2 inactive | Rh110 interf inh inactive
COc1ccc(CN2CCN(C(c3ccc(F)cc3)c3ccc(F)cc3)CC2)c(OC)c1OC	Apaf-1 inh 48 | Apaf-1 inh conf2 inactive | Rh110 interf inh inactive
CCOc1cc(NCc2ccccc2)c2ncn(C(C)C)c2c1	Apaf-1 inh 42 | Apaf-1 inh conf2 54 | Rh110 interf inh inactive | Fluor interf inh inactive
Cc1ccc2[nH]c3c(c2c1)CN(C(=O)CN1CCN(c2cccc(C)c2C)CC1)CC3	Apaf-1 inh 42.6 | Apaf-1 inh conf2 inactive | Rh110 interf inh inactive
O/C=c1\ccc2cccc3nc(C(F)(F)F)nc1c23	SENP8 block-1 45.6, Apaf-1 inh 79.1 | Apaf-1 inh conf2 86.5 | Rh110 interf inh inactive | Fluor interf inh 20.4
Cc1nc(C(=O)NNC(=O)Nc2ccccc2)cs1	Apaf-1 inh 56.7 | Apaf-1 inh conf2 inactive | Rh110 interf inh inactive
COCCOc1cc(NCc2ccccc2)c2ncn(C(C)C)c2c1	Apaf-1 inh 68 | Apaf-1 inh conf2 inactive | Rh110 interf inh inactive
CCN(CC(=O)Nc1c(F)cccc1F)C(=O)CNC(=O)c1ccc2c(c1)OCO2	Apaf-1 inh 53 | Apaf-1 inh conf2 inactive | Rh110 interf inh inactive
CCN(CC(=O)Nc1c(F)cccc1F)C(=O)Cc1ccsc1	Apaf-1 inh 52 | Apaf-1 inh conf2 42 | Rh110 interf inh inactive | Fluor interf inh inactive
